Here are results for 24 molecules from ChEMBL document CHEMBL3098077, “Discovery of novel antitumor dibenzocyclooctatetraene derivatives and related biphenyls as potent inhibitors of NF-κB signaling pathway” (Bioorg Med Chem, 2014).

The test system of one assay is DU-145. In words: Cytotoxicity against human DU145 cells by SRB assay. The class given is functional. In short, it runs like this: (§1)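 SRB growth assay; GI50 taken as molar concentration giving 50% tumor cell growth inhibition. Paclitaxel run as positive control. KBvin is a P-gp-expressing epidermoid carcinoma of the nasopharynx line.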
A further assay has as its system KB. In words: Cytotoxicity against human KB cells by SRB assay. The assay is classed as functional. In a few lines: as §1
The nature of assay [1]: Cytotoxicity against human KBVIN cells by SRB assay. The class given is functional. In a few lines:
as §1
On the technique in general: Sulforhodamine B stains cellular protein and so reports cell mass.

The next assay concerns A549. The assay can be described thus: Cytotoxicity against human A549 cells by SRB assay. The assay is classed as functional. In short, it runs like this: as §1
Assay [2] in a line: (§2) Inhibition of LPS-induced NF-kappaB activation in mouse RAW264.7 cells treated 30 mins before LPS challenge measured after 6 hrs by luciferase reporter gene assay. The assay is classed as cell-based. In short, it runs like this:
(§3)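 RAW264.7 cells stably carrying an NF-κB-driven firefly luciferase reporter, seeded at 10^4 cells/well and attached overnight. Pretreated 30 min with compound, then stimulated with LPS 1 μg/mL for 6 h; cells lysed and luciferase activity measured. Compounds screened at 10 μM; those above 98% inhibition were tested at serial concentrations for IC50, alongside BAY 11-7082 as positive control.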

The test system of assay [3] is RAW264.7. In words: Antinflammatory activity in mouse RAW264.7 cells assessed as inhibition of LPS-induced nitric oxide production at 20 uM treated 30 mins before LPS challenge measured after 18 hrs by Griess assay. The class given is functional, cell-based. In a few lines:
(§4)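 RAW264.7 cells seeded in dishes, attached overnight, pretreated 30 min with compound (test compound at 0.6, 1.25 and 2.5 μM; reference inhibitor at 20 μM), then stimulated with LPS 1 μg/mL for 18 h. Medium collected and centrifuged; supernatant nitrite reacted with Griess reagents I and II, absorbance read at 540 nm as measure of NO.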
In general terms: Nitrite, measured by Griess reagent, commonly stands in for NO production.

Assay [4] relates to RAW264.7. In words: Inhibition of LPS-induced NF-kappaB activation in mouse RAW264.7 cells at 20 uM treated 30 mins before LPS challenge measured after 6 hrs by luciferase reporter gene assay. The assay is classed as cell-based. Background: Reporter assays use an easily measured gene product as a stand-in for the process of interest.
The test system of assay [5] is RAW264.7. In words: Antinflammatory activity in mouse RAW264.7 cells assessed as inhibition of LPS-induced nitric oxide production at 2.5 uM treated 30 mins before LPS challenge measured after 18 hrs by Griess assay. The assay is classed as functional, cell-based. In short, it runs like this: as §4
Assay [6] deals with RAW264.7. The assay can be described thus: Inhibition of LPS-induced NF-kappaB activation in mouse RAW264.7 cells at 10 uM treated 30 mins before LPS challenge measured after 6 hrs by luciferase reporter gene assay. The assay is classed as cell-based. In short, it runs like this: as §3
In assay [7] the test system is RAW264.7. The assay can be described thus: Inhibition of NF-kappaB-mediated IkappaBalpha degradation in LPS-induced mouse RAW264.7 cells treated 30 mins before LPS challenge measured after 15 mins by Western blot analysis. The assay is classed as cell-based. In a few lines:
(§5)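 RAW264.7 cells in dishes, attached overnight, pretreated 30 min with compound (test compound at 2.5, 5, 10 μM; reference inhibitor at 20 μM), then given LPS 1 μg/mL for 15 min. Total protein in RIPA buffer with protease/phosphatase inhibitors, used for IκB-α; nuclear extract used for p65. Western blot: SDS-PAGE, PVDF, primary antibody overnight at 4 °C, peroxidase secondary 1 h at room temperature, chemiluminescence.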

For assay [8], the system named is RAW264.7. The description is as §2. The class given is cell-based. In a few lines: as §3
Assay [9] addresses Transcription factor p65 (Mus musculus) (UniProt Q04207). In words: Inhibition of LPS-induced NF-kappaB p65 translocation into nucleus in mouse RAW264.7 cells treated 30 mins before LPS challenge measured after 15 mins by Western blot analysis. The class given is cell-based. In short, it runs like this: as §5

Molecules are shown by their SMILES. The source made the active and inactive calls. No cut-off for these calls is given here. A value given as a limit tells only on which side of the number the result lay.

One may read the GI50 as the concentration that inhibits growth by half. The low end stands for greater sensitivity of the cells, the high end for lower sensitivity of the cells. Usually IC50 stands for the concentration that gives 50% inhibition.

Transcription factor p65 (Mus musculus), sequence (Q04207 whole entry): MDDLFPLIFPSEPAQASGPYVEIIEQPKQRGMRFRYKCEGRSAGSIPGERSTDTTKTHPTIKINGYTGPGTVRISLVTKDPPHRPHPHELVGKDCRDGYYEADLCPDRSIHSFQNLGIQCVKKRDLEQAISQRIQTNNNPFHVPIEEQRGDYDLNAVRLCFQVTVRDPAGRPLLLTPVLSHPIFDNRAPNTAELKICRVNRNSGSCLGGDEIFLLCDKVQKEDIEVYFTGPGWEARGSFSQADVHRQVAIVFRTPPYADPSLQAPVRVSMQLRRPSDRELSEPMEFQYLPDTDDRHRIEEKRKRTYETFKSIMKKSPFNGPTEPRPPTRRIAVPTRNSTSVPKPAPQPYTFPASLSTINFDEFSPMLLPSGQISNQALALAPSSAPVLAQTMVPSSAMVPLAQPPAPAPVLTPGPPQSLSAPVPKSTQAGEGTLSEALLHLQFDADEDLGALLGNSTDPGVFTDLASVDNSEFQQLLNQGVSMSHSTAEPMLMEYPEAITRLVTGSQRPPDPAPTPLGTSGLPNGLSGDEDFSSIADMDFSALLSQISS

Regarding `COC(=O)c1cc(OC)c(OC)c(OC)c1-c1ccccc1C=C(C#N)C#N`, the GI50 with DU-145 turned out to be 21.9 µM; with KB it was 36.2 µM; in assay [1] it was 20.6 µM; in the assay on A549, 42 µM.

Consider `COC(=O)C1=C/c2cc(OC)c(OC)cc2-c2c(cc(OC)c(OC)c2OC)/C=C\1C(=O)OC`, for which the inhibition result in the assay with DU-145 was “inactive”. The GI50 (with KB; in [1]; in the assay on A549) was > 20 µM throughout.

As for `CCOC(=O)/C(C#N)=C/c1ccccc1-c1c(C(=O)OC)cc(OC)c(OC)c1OC`, the GI50 (in the assay on DU-145; with KB; in [1]; with A549) was > 40 µM each time.

Take `COC(=O)C1=C/c2cc3c(cc2-c2c(cc(OC)c(OC)c2OC)/C=C\1C(=O)OC)OCO3`: the GI50 worked out at 14 µM in the assay with KB, 15.4 µM in assay [1] and 14.5 µM in the assay with A549.

With `COc1cc(/C=C(\C)[N+](=O)[O-])c(-c2ccccc2/C=C(\C)[N+](=O)[O-])c2c1OCO2`, the GI50 turned out to be 19.8 µM in the assay with DU-145, 18 µM with KB, 18.7 µM in [1] and 13.9 µM in the assay on A549. For the same molecule, the IC50 in [2] is 810 nM.

`COc1cc(C=C(C#N)C#N)c(-c2cc3c(cc2C=C(C#N)C#N)OCO3)c(OC)c1OC`: the GI50 in the assay with DU-145 is 19.7 µM; with KB, > 40 µM; in [1], > 40 µM; in the assay on A549 it was > 40 µM.

Regarding `CC(=O)O[C@H]1C(=O)[C@@]2(C)[C@H]([C@H](OC(=O)c3ccccc3)[C@]3(O)C[C@H](OC(=O)[C@H](O)[C@@H](NC(=O)c4ccccc4)c4ccccc4)C(C)=C1C3(C)C)[C@]1(OC(C)=O)CO[C@@H]1C[C@@H]2O` [PACLITAXEL], the GI50 with DU-145 was 0.006 µM; in the assay with KB, 0.008 µM; in assay [1], 1.8 µM; with A549, 0.0076 µM.

As for `CCOC(=O)/C(C#N)=C/c1cc2c(cc1-c1c(/C=C(\C#N)C(=O)OCC)cc(OC)c(OC)c1OC)OCO2`, the GI50 (in the assay with DU-145; with KB; in assay [1]; in the assay on A549) was > 22 µM each time.

`COc1cc(/C=C/[N+](=O)[O-])c(-c2ccccc2/C=C/[N+](=O)[O-])c(OC)c1OC`: the GI50 with DU-145 was 2.09 µM; in the assay with KB, 2.58 µM; in [1], 4.6 µM; in the assay on A549, 3.07 µM. Also, the IC50 in [2] amounted to 1780 nM.

Take `COC(=O)c1cc(OC)c(OC)c(OC)c1-c1ccccc1/C=C(\C)[N+](=O)[O-]`: the GI50 in the assay with DU-145 stood at 6.56 µM; in the assay with KB, 6.95 µM; in assay [1] it was 6.17 µM; in the assay with A549 it was 6.2 µM. In assay [2], the midpoint of inhibition, the IC50, lay at 1610 nM.

For `COc1cc(C=C(C#N)C#N)c(-c2ccccc2C=C(C#N)C#N)c(OC)c1OC`, the GI50 (with DU-145; in the assay with KB; in assay [1]; in the assay with A549) was > 40 µM throughout.

In assay [2], `COc1cc(/C=C(/C)[N+](=O)[O-])c(-c2ccccc2/C=C(/C)[N+](=O)[O-])c(OC)c1OC` had an IC50 of 750 nM.

With `COc1cc2cc3c(=O)[nH]c(=O)c-3cc3cc(OC)c(OC)c(OC)c3c2cc1OC`, the GI50 with DU-145 amounted to 11.3 µM; with KB it was 10.1 µM; in assay [1], 10.8 µM; in the assay with A549 it was 10.1 µM. The IC50 in assay [2] came to 520 nM.

For `Cc1ccc(S(=O)(=O)/C=C/C#N)cc1`, the inhibition entry in the assay on RAW264.7 [3] and with RAW264.7 [4] was “Active” throughout. This molecule returned an IC50 in assay [2] of 1720 nM.

For the molecule `COc1cc(/C=C(\C)[N+](=O)[O-])c(-c2c(/C=C(\C)[N+](=O)[O-])cc(OC)c(OC)c2OC)cc1OC`, the GI50 in the assay with DU-145 was found to be 6.75 µM; in the assay on KB, 13.5 µM; in assay [1], 7.22 µM; in the assay with A549, 5.23 µM. This molecule also came in with an IC50 in assay [2] of 2160 nM.

In the case of `COc1cc2c(c(OC)c1OC)-c1cc3c(cc1/C=C(C(=O)O)\C(C(=O)O)=C/2)OCO3`, the GI50 (with DU-145; in the assay with KB; in assay [1]; in the assay with A549) was > 20 µM each time.

Consider `COc1cc2cc3c(=O)[nH]c(=O)c-3cc3cc4c(cc3c2c(OC)c1OC)OCO4`, for which the inhibition entry with RAW264.7 [5] and in the assay with RAW264.7 [6] was “Active” each time. Moreover, the GI50 in the assay on DU-145 was determined as 1.43 µM; in the assay on KB, 1.47 µM; in [1] it was 1.45 µM; in the assay on A549 it was 1.38 µM. In addition, the inhibition result (in the assay with RAW264.7 [7]; in the assay with RAW264.7 [8]; in assay [9]) was “Dose-dependent effect” in each case. In addition, inhibition in assay [2] was half-maximal at 520 nM (IC50).

For `COc1cc(/C=C/[N+](=O)[O-])c(-c2cc3c(cc2/C=C/[N+](=O)[O-])OCO3)c(OC)c1OC`, the GI50 in the assay on DU-145 is 9.09 µM; with KB, 5.49 µM; in assay [1], 8.6 µM; in the assay with A549 it was 8.95 µM. In assay [2], this molecule registered an IC50 of 1720 nM.

For `CCOC(=O)/C(C#N)=C/c1cc(OC)c(OC)cc1-c1c(/C=C(\C#N)C(=O)OCC)cc(OC)c(OC)c1OC`, the GI50 was 13.1 µM with DU-145, > 36 µM in the assay with KB, 15.1 µM in assay [1] and 13.8 µM in the assay with A549. Moreover, the 50% inhibitory concentration (IC50) in [2] was found to be 3750 nM.

Turning to `COc1cc2cc3c(=O)[nH]c(=O)c-3cc3ccccc3c2c(OC)c1OC`, the GI50 in the assay on DU-145 is 2.34 µM; with KB it was 2.67 µM; in [1] it was 2.07 µM; with A549 it was 2.31 µM. In assay [2], this molecule showed an IC50 of 1020 nM.

Take `COc1cc(C=C(C#N)C#N)c(-c2c(C=C(C#N)C#N)cc(OC)c(OC)c2OC)cc1OC`: the GI50 came out at 10.1 µM in the assay on DU-145, 23.2 µM with KB, 15.9 µM in [1] and 18 µM with A549. This molecule came in with an IC50 in assay [2] of 4160 nM.

Turning to `COc1c2c(cc(/C=C(\C)[N+](=O)[O-])c1-c1ccccc1/C=C(\C)[N+](=O)[O-])OCO2`, the GI50 is 5.02 µM with DU-145, 13.1 µM in the assay on KB, 12.3 µM in assay [1] and 4.02 µM in the assay on A549. In assay [2], the half-inhibitory concentration (IC50) worked out at 1610 nM.

As to `CCOC(=O)/C(C#N)=C/c1ccccc1-c1c(/C=C(\C#N)C(=O)OCC)cc(OC)c(OC)c1OC`, the GI50 in the assay on DU-145 stood at 8.08 µM; in the assay with KB, 6.53 µM; in [1] it was 8.45 µM; in the assay on A549, 7.02 µM. In assay [2], the IC50 stood at 3020 nM.

In the case of `COc1cc(/C=C(\C)[N+](=O)[O-])c(-c2cc3c(cc2/C=C(\C)[N+](=O)[O-])OCO3)c(OC)c1OC`, the 50% growth inhibitory concentration (GI50) in the assay with DU-145 is 1.51 µM; in the assay with KB, 0.72 µM; in assay [1] it was 1.27 µM; in the assay on A549 it was 0.87 µM. In [2], this molecule gave an IC50 of 900 nM.
